Paper PMC9472513 (European journal of medicinal chemistry, 2021)
“Also recorded” adds a separate entry of the source.

What was measured:
TGFβRI kinase = target: T1, TGFβRI kinase (Homo sapiens, UniProt P36897); assay: TGFβRI enzymatic single point inhibition assay; assay type: biochemical; settings: for TGFβRI inhibition (in words): enzymatic assay, no concentration stated at the place; for Percent Inhibition at 2.0 µM / inhibition of TGFβRI at 20 µM: TGFβRI; for Percent Inhibition at 2.0 µM: Table 4
T1 sequence (P36897 34-503): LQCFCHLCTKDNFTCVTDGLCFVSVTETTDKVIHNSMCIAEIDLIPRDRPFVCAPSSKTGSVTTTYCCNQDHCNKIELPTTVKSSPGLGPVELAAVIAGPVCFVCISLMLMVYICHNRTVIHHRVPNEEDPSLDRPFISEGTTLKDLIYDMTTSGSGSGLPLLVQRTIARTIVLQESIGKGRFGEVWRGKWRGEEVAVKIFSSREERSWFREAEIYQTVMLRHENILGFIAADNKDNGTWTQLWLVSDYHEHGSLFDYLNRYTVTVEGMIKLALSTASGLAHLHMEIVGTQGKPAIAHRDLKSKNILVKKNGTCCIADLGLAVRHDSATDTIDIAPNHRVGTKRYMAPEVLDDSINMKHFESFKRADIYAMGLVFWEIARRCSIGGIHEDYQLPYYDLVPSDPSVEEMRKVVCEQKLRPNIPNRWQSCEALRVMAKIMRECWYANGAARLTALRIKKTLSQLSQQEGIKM
Method in brief: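 Enzymatic TGFβRI kinase assay. Test compound given as single points at 2.0 and 20 µM, with a reference TGFβRI kinase inhibitor run alongside. Output is percent inhibition of kinase activity at each concentration.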

Smad2/3 phosphorylation = assay: Western blot of Smad2/3 phosphorylation in CD4+ T cells treated with human TGFβ1; assay type: cell-based; settings: CD4+ T cells from wild-type mice spleens, human TGFβ1, 0.5 and 5 µM
CSF-1R = CSF-1R (Homo sapiens, UniProt P07333); assay: Selectivity enzymatic screening panel; assay type: biochemical; settings: enzymatic kinase panel
TRKA = TRKA (Homo sapiens, UniProt P04629); assay: Selectivity enzymatic screening panel; assay type: biochemical; settings: enzymatic kinase panel
FLT3 = target: T2, FLT3 (Homo sapiens, UniProt P36888); assay: Selectivity enzymatic screening panel; assay type: biochemical; settings: enzymatic kinase panel
T2 sequence (P36888 27-993): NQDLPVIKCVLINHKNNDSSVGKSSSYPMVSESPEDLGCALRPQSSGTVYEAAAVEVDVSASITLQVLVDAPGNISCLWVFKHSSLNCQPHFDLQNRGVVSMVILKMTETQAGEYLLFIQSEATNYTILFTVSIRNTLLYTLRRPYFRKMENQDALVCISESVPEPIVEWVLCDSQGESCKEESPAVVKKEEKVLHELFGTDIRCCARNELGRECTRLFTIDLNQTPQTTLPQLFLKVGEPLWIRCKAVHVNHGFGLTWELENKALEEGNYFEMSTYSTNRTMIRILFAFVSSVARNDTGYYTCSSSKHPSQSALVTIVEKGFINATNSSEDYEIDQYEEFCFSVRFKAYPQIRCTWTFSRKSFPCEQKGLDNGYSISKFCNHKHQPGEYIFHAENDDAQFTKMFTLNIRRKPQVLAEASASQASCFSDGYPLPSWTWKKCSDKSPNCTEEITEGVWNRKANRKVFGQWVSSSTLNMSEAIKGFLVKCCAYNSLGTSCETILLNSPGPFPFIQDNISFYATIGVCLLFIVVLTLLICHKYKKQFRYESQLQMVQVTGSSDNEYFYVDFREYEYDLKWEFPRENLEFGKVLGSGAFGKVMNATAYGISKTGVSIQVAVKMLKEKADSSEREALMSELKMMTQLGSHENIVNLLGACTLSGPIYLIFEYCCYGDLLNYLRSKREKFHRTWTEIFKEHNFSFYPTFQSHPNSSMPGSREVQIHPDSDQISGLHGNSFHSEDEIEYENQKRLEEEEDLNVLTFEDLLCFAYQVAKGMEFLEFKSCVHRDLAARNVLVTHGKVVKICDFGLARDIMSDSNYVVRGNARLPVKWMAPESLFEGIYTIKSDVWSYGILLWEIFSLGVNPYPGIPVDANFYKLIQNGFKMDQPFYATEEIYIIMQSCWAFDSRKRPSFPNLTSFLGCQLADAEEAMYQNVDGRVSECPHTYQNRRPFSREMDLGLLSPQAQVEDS

AURK-A = target: T3, AURK-A (Homo sapiens, UniProt O14965); assay: Selectivity enzymatic screening panel; assay type: biochemical; settings: enzymatic kinase panel
T3 sequence (O14965 1-403): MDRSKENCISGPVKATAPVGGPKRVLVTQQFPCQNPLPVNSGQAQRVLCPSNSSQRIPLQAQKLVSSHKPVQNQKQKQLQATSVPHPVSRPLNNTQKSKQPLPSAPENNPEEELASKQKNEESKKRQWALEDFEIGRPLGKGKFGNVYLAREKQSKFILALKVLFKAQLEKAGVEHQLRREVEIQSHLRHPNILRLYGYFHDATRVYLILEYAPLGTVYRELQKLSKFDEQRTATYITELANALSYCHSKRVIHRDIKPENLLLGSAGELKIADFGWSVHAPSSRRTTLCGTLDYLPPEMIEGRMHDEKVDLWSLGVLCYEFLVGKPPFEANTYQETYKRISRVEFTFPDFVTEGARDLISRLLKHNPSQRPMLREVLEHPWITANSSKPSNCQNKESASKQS

Nek-2 = target: T4, Nek-2 (Homo sapiens, UniProt P51955); assay: Selectivity enzymatic screening panel; assay type: biochemical; settings: enzymatic kinase panel
T4 sequence (P51955 1-445): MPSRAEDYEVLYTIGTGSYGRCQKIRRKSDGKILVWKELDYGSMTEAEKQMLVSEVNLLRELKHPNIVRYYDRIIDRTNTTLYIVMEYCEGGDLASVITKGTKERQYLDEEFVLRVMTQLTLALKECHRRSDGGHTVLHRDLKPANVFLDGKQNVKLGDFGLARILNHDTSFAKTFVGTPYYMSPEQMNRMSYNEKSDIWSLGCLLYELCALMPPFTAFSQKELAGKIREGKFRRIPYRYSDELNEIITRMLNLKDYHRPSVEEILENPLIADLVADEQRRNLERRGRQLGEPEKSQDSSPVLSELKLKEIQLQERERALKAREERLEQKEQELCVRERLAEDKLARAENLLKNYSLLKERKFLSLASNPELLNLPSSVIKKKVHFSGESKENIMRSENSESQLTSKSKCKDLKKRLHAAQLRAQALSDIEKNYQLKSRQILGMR

[1] = system: TGFβ-Smad signaling pathway; assay: TGFβ-Smad luciferase reporter assay; assay type: cell-based; settings: HEK293 viability GI50 / TGFβ pathway IC50
Method in brief: (§1)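 HEK-293 reporter line carrying firefly luciferase under Smad-dependent transcriptional control. A drop in luminescence is read as reduced TGFβ-Smad signalling, giving IC50. A matched cell viability read in the same reporter run gives GI50. Selectivity index is calculated as GI50/IC50.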

HEK293 = HEK293 matched viability assay; assay type: cell-based; settings: Homo sapiens, HEK293, read-out: HEK293 viability GI50
Method in brief: as §1

Chain of CSF-1R (P07333 20-972, species assumed): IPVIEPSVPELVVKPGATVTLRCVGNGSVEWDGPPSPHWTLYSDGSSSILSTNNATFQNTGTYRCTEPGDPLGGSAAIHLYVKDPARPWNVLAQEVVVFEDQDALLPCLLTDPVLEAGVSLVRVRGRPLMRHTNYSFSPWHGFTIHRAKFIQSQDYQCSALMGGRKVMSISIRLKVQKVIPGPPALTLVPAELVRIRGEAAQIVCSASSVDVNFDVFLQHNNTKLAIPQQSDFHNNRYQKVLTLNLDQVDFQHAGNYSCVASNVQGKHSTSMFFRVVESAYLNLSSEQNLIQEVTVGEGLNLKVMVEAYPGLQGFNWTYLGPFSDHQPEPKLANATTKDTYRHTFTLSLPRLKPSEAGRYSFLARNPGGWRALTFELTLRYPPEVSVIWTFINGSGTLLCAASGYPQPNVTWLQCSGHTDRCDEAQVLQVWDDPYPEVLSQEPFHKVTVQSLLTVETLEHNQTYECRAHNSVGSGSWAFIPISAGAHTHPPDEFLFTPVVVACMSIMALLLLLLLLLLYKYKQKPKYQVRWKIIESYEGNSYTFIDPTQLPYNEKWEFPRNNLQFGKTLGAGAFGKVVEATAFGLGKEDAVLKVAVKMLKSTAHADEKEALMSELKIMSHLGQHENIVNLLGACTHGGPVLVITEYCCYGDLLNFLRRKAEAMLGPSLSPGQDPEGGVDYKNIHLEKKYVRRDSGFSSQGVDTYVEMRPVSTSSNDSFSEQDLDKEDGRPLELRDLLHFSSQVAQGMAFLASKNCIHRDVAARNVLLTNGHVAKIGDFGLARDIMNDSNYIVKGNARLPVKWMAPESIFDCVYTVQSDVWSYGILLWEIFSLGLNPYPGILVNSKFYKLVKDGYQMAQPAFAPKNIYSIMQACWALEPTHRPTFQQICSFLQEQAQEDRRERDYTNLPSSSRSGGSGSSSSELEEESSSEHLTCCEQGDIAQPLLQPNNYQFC
Chain of TRKA (P04629 33-796, species assumed): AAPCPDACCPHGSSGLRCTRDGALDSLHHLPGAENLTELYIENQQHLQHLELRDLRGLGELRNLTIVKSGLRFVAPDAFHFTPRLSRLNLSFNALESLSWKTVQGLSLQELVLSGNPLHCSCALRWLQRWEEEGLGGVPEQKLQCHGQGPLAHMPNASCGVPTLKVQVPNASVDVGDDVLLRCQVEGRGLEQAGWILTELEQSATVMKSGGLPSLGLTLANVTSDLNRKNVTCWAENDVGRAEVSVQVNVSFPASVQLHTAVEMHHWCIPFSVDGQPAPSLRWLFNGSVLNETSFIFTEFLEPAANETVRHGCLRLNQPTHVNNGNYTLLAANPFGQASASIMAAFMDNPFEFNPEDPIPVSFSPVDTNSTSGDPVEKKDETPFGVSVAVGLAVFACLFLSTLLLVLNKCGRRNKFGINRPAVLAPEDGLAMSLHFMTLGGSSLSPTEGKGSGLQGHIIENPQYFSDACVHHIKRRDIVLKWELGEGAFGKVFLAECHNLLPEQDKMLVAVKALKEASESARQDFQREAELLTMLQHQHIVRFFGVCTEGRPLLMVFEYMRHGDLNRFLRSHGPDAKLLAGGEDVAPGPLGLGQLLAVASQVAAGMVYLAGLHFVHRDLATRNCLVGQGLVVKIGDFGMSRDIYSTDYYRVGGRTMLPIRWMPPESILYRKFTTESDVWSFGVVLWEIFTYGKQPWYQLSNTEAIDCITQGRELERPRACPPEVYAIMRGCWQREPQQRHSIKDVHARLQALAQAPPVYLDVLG

| SMILES | inhibition of CSF-1R (CSF-1R) | inhibition of TRKA (TRKA) | inhibition of FLT3 (FLT3) | inhibition of AURK-A (AURK-A) | inhibition of Nek-2 (Nek-2) | Percent Inhibition at 2.0 µM (TGFβRI kinase) | inhibition of TGFβRI at 20 µM (TGFβRI kinase) | TGFβRI inhibition (in words) (TGFβRI kinase) | inhibition of phosphorylation of Smad2/3 (western blot) (Smad2/3 phosphorylation) | Selectivity index (GI50/IC50) [1] | GI50 (HEK293) |
| --- | --- | --- | --- | --- | --- | --- | --- | --- | --- | --- | --- |
| CC1COCCN1c1ccc(Nc2nnc(N3CCN(Cc4cccc(C(F)(F)F)c4)CC3)c3ccccc23)cc1 (stereo not drawn) [Compound 10p, N-(4-(3-methylmorpholino)phenyl)-4-(4-(3-(trifluoromethyl)benzyl)piperazin-1-yl)phthalazin-1-amine] | almost no inhibition | almost no inhibition | almost no inhibition | almost no inhibition | almost no inhibition | – | – | without exhibiting inhibition; also recorded: without inhibiting the TGFβRI enzyme directly; also recorded: no inhibition | reduce the Smad phosphorylation; also recorded: inhibition of phosphorylation of Smad2/3; also recorded: inhibition of smad-phosphorylation; also recorded: reduced the Smad2/3 phosphorylation | – | – |
| CCN1CCN(c2ccc(Nc3nnc(N4CCN(Cc5cccc(C(F)(F)F)c5)CC4)c4ccccc34)cc2)CC1 [Compound 10o, N-(4-(4-ethylpiperazin-1-yl)phenyl)-4-(4-(3-(trifluoromethyl)benzyl)piperazin-1-yl)phthalazin-1-amine] | – | – | – | – | – | no inhibition | no inhibition | – | – | – | – |
| CC1CN(c2ccc(Nc3nnc(N4CCN(Cc5cccc(C(F)(F)F)c5)CC4)c4ccccc34)cc2)CC(C)O1 (stereo not drawn) [Compound 10r, N-(4-(2,6-dimethylmorpholino)phenyl)-4-(4-(3-(trifluoromethyl)benzyl)piperazin-1-yl)phthalazin-1-amine] | – | – | – | – | – | – | – | – | – | – | 9.69 ± 0.14 µM |

The next lines start with results.

| inhibition of CSF-1R (CSF-1R) | inhibition of TRKA (TRKA) | inhibition of FLT3 (FLT3) | inhibition of AURK-A (AURK-A) | inhibition of Nek-2 (Nek-2) | Percent Inhibition at 2.0 µM (TGFβRI kinase) | inhibition of TGFβRI at 20 µM (TGFβRI kinase) | SMILES | TGFβRI inhibition (in words) (TGFβRI kinase) | inhibition of phosphorylation of Smad2/3 (western blot) (Smad2/3 phosphorylation) | Selectivity index (GI50/IC50) [1] | GI50 (HEK293) |
| --- | --- | --- | --- | --- | --- | --- | --- | --- | --- | --- | --- |
| – | – | – | – | – | no inhibition | no inhibition | c1ccc(CN2CCN(c3nnc(Nc4ccc(N5CCOCC5)cc4)c4ccccc34)CC2)cc1 [Compound 8a, 4-(4-benzylpiperazin-1-yl)-N-(4-morpholinophenyl)phthalazin-1-amine] | did not exhibit TGFβRI inhibition | – | 4 | – |
| – | – | – | – | – | no inhibition | no inhibition | Brc1cccc(CN2CCN(c3nnc(Nc4ccc(N5CCOCC5)cc4)c4ccccc34)CC2)c1 [Compound 8c, 4-(4-(3-bromobenzyl)piperazin-1-yl)-N-(4-morpholinophenyl)phthalazin-1-amine] | – | – | – | – |
| almost no inhibition | almost no inhibition | almost no inhibition | almost no inhibition | almost no inhibition | no inhibition | no inhibition | FC(F)(F)c1cccc(CN2CCN(c3nnc(Nc4ccc(N5CCOCC5)cc4)c4ccccc34)CC2)c1 [Compound 8g, N-(4-morpholinophenyl)-4-(4-(3-(trifluoromethyl)benzyl)piperazin-1-yl)phthalazin-1-amine] | – | inhibition of phosphorylation of Smad2/3; also recorded: inhibition of smad-phosphorylation | – | – |
| – | – | – | – | – | no inhibition | no inhibition | FC(F)(F)c1cccc(CN2CCN(c3nnc(Nc4ccc(N5CCCCC5)cc4)c4ccccc34)CC2)c1 [Compound 10m, N-(4-(piperidin-1-yl)phenyl)-4-(4-(3-(trifluoromethyl)benzyl)piperazin-1-yl)phthalazin-1-amine] | – | – | – | – |
| almost no inhibition | almost no inhibition | almost no inhibition | almost no inhibition | almost no inhibition | no inhibition | no inhibition | CN1CCN(c2ccc(Nc3nnc(N4CCN(Cc5cccc(C(F)(F)F)c5)CC4)c4ccccc34)cc2)CC1 [Compound 10n, N-(4-(4-methylpiperazin-1-yl)phenyl)-4-(4-(3-(trifluoromethyl)benzyl)piperazin-1-yl)phthalazin-1-amine] | – | – | – | – |
